From ChEMBL document CHEMBL4118152, “Discovery of Potent and Selective Periphery-Restricted Quinazoline Inhibitors of the Cyclic Nucleotide Phosphodiesterase PDE1” (J Med Chem, 2018)

Legend:
[1] = biological target: Histamine H1 receptor (Homo sapiens) (UniProt P35367); test: Inhibition of human histamine H1 receptor at 10 uM relative to control
[2] = biological target: Dual 3',5'-cyclic-AMP and -GMP phosphodiesterase 11A (Homo sapiens, UniProt Q9HCR9); test: Inhibition of full length recombinant human PDE11A4 using 3',5'-[3H]cGMP as substrate after 30 mins by scintillation proximity assay
Summary of the method: (§1)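 Enzymes were human except PDE6A, which was bovine. Each was assayed with cAMP or cGMP substrate, as appropriate to the enzyme, at concentrations below 1/3 of Km. IC50 values are mean ± SEM from n = 3 or more.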

Homo sapiens [3] = species: Homo sapiens; test: Selectivity ratio of IC50 for full length recombinant human PDE4D3 to IC50 for full length recombinant human PDE1B1
Summary of the method: (§2)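 IC50s were measured against recombinant PDEs, all human except PDE6A (bovine). Each enzyme was given its appropriate cAMP or cGMP substrate at below 1/3 of its Km. IC50s are the mean of n = 3 or more. The selectivity ratio is the IC50 for the other PDE divided by the IC50 for PDE1B1 or PDE1A.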

[4] = biological target: Muscarinic acetylcholine receptor M1 (Homo sapiens) (UniProt P11229); test: Inhibition of human muscarinic M1 receptor at 10 uM relative to control
[5] = biological target: 5-hydroxytryptamine receptor 6 (Homo sapiens) (UniProt P50406); test: Inhibition of human 5-HT6 receptor at 10 uM relative to control
Homo sapiens [6] = species: Homo sapiens; test: Selectivity ratio of IC50 for full length recombinant human PDE1A to IC50 for full length recombinant human PDE1B1; summary of the method: as §2
[7] = biological target: Muscarinic acetylcholine receptor M3 (Homo sapiens) (UniProt P20309); test: Inhibition of human muscarinic M3 receptor at 10 uM relative to control
[8] = biological target: Glucocorticoid receptor (Homo sapiens) (UniProt P04150); test: Inhibition of human glucocorticoid receptor at 10 uM relative to control
[9] = biological target: D(4) dopamine receptor (Homo sapiens) (UniProt P21917); test: Inhibition of dopamine D4 receptor (unknown origin) at 10 uM relative to control
[10] = biological target: 5-hydroxytryptamine receptor 1A (Homo sapiens) (UniProt P08908); test: Inhibition of human 5-HT1A receptor at 10 uM relative to control
BCRP (ABCG2) = BCRP (ABCG2) (Homo sapiens, UniProt Q9UNQ0); test: Substrate activity at BCRP (unknown origin) assessed as efflux ratio; conditions: not told
Homo sapiens [11] = species: Homo sapiens; test: Selectivity ratio of IC50 for full length recombinant human PDE3A1 to IC50 for full length recombinant human PDE1B1; summary of the method: as §2
[12] = biological target: High affinity choline transporter 1 (Homo sapiens) (UniProt Q9GZV3); test: Displacement of [3H]hemicholinium-3 from recombinant human Choline Transporter at 10 uM after 60 mins by scintillation counting analysis relative to control
[13] = Fraction unbound in Wistar Hannover rat plasma at 1 mg/kg, sc measured at 0.5 hrs post dose by LC-MS/MS analysis; type: ADME, organism-based; conditions: in vivo
[14] = Fraction unbound in Wistar Hannover rat plasma at 1 mg/kg, sc measured at 0.5 to 4 hrs post dose by LC-MS/MS analysis; type: ADME, organism-based
[15] = biological target: Type-1 angiotensin II receptor (Homo sapiens) (UniProt P30556); test: Inhibition of human angiotensin 1 receptor at 10 uM relative to control
[16] = biological target: Prostaglandin G/H synthase 1 (Homo sapiens) (UniProt P23219); test: Inhibition of recombinant human Cyclooxygenase 1 using arachidonic acid/ADHP as substrate at 10 uM after 3 mins by Fluorimetric method relative to control
[17] = Fraction unbound in Wistar Hannover rat plasma at 1 mg/kg, sc measured at 2 hrs post dose by LC-MS/MS analysis; type: ADME, organism-based; conditions: in vivo
Homo sapiens [18] = species: Homo sapiens; test: Selectivity ratio of IC50 for full length recombinant human PDE2A1 to IC50 for full length recombinant human PDE1A; summary of the method: as §2
Homo sapiens [19] = species: Homo sapiens; test: Inhibition of human delta 2 opioid receptor at 10 uM relative to control
[20] = Fraction unbound in Wistar Hannover rat brain at 1 mg/kg, sc measured at 2 hrs post dose by LC-MS/MS analysis; type: ADME, organism-based; conditions: in vivo
[21] = Ratio of fraction unbound in Wistar Hannover rat brain to plasma at 1 mg/kg, sc measured at 2 hrs post dose by LC-MS/MS analysis; type: ADME, organism-based; conditions: in vivo
[22] = biological target: Prostaglandin G/H synthase 2 (Homo sapiens) (UniProt P35354); test: Inhibition of recombinant human cyclooxygenase 2 using arachidonic acid/ADHP as substrate at 10 uM after 5 mins by Fluorimetric method relative to control
Homo sapiens [23] = species: Homo sapiens; test: Inhibition of human phencyclidine receptor at 10 uM relative to control
[24] = biological target: Adenosine receptor A3 (Homo sapiens) (UniProt P0DMS8); test: Inhibition of human adenosine A3 receptor at 10 uM relative to control
Homo sapiens [25] = species: Homo sapiens; test: Selectivity ratio of IC50 for full length recombinant human PDE8B to IC50 for full length recombinant human PDE1B1; summary of the method: as §2
[26] = biological target: Melatonin receptor type 1A (Homo sapiens) (UniProt P48039); test: Inhibition of human MT1A at 10 uM relative to control
[27] = Drug uptake in Wistar Hannover rat cerebrospinal fluid at 1 mg/kg, sc measured at 1 hr post dose by LC-MS/MS analysis; type: ADME, organism-based; conditions: read-out: Drug uptake
Summary of the method: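 Rats were dosed subcutaneously at 1 mg/kg. CSF, plasma and brain were sampled at 0.5, 1, 2 and 4 h post dose and analysed for drug concentration. Values are means at each time point.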

[28] = biological target: Cysteinyl leukotriene receptor 1 (Homo sapiens) (UniProt Q9Y271); test: Inhibition of human leukotriene D4 receptor at 10 uM relative to control
Homo sapiens [29] = species: Homo sapiens; test: Selectivity ratio of IC50 for full length recombinant human PDE1C to IC50 for full length recombinant human PDE1B1; summary of the method: as §2
Caspase-3 (Homo sapiens) = Caspase-3 (Homo sapiens) (UniProt P42574); test: Inhibition of recombinant human Caspase-3 using benzyloxycarbonyl- Asp-Glu-Val-Asp-AFC as substrate at 10 uM after 60 mins by fluorimetric method relative to control
[30] = biological target: Dual specificity calcium/calmodulin-dependent 3',5'-cyclic nucleotide phosphodiesterase 1B (Homo sapiens, UniProt Q01064); test: Inhibition of full length recombinant human PDE1B1 using 3',5'-[3H]cAMP as substrate after 30 mins by scintillation proximity assay; summary of the method: as §1
[31] = biological target: Sodium-dependent noradrenaline transporter (Homo sapiens) (UniProt P23975); test: Inhibition of human norepinephrine transporter at 10 uM relative to control
CYP3A4 = CYP3A4 (Homo sapiens, UniProt P08684); test: Inhibition of CYP3A4 (unknown origin) at 10 uM relative to control; type: ADME
[32] = biological target: Mitogen-activated protein kinase 14 (Homo sapiens) (UniProt Q16539); test: Inhibition of recombinant human p38 alpha using Ulight-CFFKNIVTPRTPPPSQGK-amide as substrate at 10 uM after 30 mins in presence of ATP by LANCE method relative to control
[33] = Fraction unbound in Wistar Hannover rat brain at 1 mg/kg, sc measured at 4 hrs post dose by LC-MS/MS analysis; type: ADME, organism-based; conditions: in vivo, BLD = below limit of detection

Type-1 angiotensin II receptor (Homo sapiens), sequence (P30556 whole entry): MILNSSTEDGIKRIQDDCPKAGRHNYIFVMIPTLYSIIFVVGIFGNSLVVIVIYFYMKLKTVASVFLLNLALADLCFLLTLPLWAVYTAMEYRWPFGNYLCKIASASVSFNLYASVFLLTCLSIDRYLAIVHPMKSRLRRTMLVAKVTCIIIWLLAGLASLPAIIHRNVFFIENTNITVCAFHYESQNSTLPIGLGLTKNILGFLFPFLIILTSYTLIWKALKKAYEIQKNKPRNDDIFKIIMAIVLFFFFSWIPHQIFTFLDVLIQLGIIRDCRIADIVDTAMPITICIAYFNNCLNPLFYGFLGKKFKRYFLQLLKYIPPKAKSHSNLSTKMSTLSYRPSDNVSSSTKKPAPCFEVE
Prostaglandin G/H synthase 2 (Homo sapiens), sequence (P35354 whole entry): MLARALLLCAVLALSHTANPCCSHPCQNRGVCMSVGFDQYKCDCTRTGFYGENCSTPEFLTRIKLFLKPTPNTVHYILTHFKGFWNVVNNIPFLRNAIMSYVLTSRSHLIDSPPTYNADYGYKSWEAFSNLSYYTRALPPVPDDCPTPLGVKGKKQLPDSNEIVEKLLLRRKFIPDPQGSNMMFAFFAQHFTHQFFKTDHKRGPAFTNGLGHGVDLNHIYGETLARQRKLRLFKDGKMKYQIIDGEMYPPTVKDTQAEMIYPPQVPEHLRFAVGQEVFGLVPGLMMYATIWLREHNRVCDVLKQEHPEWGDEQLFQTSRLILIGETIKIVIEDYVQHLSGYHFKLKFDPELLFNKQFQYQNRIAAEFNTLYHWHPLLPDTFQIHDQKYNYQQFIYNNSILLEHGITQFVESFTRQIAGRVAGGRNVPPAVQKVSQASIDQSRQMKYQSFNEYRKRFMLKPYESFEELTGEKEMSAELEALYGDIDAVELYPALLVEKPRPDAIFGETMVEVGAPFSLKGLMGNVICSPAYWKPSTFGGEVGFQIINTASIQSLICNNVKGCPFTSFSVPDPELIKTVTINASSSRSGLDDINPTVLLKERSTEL
Prostaglandin G/H synthase 1 (Homo sapiens), sequence (P23219 whole entry): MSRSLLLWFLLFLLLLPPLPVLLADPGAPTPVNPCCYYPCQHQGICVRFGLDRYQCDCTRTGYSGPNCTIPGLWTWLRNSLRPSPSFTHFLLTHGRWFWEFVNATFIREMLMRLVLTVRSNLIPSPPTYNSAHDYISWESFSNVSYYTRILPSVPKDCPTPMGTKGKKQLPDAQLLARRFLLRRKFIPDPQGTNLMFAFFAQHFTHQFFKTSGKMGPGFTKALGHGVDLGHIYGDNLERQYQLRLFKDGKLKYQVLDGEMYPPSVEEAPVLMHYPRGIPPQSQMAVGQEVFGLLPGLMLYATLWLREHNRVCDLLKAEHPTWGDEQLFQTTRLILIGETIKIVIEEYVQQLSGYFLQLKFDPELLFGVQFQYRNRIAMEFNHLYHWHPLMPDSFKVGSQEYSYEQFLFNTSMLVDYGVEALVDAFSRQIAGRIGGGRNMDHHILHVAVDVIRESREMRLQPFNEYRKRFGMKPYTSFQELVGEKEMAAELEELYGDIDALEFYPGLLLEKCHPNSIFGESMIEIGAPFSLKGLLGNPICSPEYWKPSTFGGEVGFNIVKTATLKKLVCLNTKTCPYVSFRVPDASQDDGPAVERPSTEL
BCRP (ABCG2), sequence (Q9UNQ0 whole entry): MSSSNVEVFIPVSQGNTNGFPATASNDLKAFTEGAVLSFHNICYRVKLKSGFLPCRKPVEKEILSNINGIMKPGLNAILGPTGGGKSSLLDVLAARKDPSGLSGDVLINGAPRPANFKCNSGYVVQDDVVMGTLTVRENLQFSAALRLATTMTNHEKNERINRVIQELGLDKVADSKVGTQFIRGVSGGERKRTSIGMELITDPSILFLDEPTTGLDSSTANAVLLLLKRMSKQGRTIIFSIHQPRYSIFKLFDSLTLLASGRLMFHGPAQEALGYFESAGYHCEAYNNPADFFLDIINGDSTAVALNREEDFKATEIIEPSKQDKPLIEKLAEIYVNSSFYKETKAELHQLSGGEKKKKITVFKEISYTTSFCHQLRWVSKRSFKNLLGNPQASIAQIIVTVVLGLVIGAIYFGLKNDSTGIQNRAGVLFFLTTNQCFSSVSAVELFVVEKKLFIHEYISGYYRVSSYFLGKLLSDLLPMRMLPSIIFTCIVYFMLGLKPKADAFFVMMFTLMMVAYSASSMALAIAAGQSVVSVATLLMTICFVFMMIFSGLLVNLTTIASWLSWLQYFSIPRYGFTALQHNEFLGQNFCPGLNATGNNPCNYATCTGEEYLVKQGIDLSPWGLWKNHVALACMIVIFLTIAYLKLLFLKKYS
Dual specificity calcium/calmodulin-dependent 3',5'-cyclic nucleotide phosphodiesterase 1B, sequence (Q01064 whole entry): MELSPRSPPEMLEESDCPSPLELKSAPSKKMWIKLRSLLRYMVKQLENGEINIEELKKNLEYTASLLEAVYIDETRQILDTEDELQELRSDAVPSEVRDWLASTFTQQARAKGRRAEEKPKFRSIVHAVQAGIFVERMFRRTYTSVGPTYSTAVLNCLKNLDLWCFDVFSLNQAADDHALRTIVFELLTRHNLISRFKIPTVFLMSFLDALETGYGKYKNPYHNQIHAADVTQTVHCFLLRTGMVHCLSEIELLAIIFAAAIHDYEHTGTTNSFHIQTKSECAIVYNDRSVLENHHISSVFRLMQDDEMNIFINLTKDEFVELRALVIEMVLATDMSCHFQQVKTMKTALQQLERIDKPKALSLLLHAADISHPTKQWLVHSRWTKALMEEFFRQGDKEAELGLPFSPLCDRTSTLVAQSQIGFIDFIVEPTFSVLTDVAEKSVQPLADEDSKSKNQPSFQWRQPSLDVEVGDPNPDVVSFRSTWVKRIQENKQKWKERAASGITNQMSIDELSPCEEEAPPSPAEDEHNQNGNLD
Mitogen-activated protein kinase 14 (Homo sapiens), sequence (Q16539 whole entry): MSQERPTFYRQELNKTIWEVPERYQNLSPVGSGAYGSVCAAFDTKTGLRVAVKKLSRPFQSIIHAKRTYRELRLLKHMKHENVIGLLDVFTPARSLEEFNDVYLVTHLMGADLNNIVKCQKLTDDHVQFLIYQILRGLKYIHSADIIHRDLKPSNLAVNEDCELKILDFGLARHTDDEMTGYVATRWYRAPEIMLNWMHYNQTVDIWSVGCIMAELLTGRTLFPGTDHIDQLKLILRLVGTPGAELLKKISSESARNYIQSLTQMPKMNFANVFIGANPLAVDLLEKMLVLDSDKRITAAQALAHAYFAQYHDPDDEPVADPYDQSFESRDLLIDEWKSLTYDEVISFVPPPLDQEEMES
5-hydroxytryptamine receptor 1A (Homo sapiens), sequence (P08908 whole entry): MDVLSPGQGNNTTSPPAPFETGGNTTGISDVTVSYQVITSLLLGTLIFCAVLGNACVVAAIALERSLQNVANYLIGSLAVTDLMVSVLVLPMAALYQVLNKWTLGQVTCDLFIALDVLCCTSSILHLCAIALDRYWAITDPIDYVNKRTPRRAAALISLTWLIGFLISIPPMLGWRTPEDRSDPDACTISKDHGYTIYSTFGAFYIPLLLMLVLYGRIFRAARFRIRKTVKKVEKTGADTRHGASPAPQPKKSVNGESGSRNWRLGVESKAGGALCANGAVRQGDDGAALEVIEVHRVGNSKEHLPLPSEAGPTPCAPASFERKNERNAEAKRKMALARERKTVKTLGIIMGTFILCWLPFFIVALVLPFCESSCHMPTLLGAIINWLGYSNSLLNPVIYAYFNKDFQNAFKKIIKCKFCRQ
Melatonin receptor type 1A (Homo sapiens), sequence (P48039 whole entry): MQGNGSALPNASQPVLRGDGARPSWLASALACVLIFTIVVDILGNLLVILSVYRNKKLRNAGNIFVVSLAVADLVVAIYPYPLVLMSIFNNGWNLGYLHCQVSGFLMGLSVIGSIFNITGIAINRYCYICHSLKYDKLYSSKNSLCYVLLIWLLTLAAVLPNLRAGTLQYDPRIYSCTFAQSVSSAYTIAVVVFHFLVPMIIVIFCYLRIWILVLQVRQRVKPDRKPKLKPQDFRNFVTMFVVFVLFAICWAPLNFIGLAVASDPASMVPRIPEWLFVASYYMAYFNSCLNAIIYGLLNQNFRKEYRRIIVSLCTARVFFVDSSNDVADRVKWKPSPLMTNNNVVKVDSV
High affinity choline transporter 1 (Homo sapiens), sequence (Q9GZV3 whole entry): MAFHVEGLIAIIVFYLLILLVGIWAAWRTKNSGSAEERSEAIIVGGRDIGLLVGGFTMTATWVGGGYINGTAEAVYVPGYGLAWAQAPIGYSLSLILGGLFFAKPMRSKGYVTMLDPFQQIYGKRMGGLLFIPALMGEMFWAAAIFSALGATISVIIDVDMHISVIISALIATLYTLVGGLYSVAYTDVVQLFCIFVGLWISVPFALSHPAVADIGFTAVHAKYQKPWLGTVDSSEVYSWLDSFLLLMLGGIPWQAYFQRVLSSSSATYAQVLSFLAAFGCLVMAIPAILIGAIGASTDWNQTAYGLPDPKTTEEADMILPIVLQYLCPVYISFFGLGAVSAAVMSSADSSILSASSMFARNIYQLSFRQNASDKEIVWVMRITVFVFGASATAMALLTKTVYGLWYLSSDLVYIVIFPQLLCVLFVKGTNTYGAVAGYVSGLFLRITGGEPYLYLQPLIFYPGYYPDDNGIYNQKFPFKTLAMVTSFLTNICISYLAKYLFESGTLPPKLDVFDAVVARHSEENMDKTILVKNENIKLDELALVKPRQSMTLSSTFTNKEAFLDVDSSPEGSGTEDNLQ
Histamine H1 receptor (Homo sapiens), sequence (P35367 whole entry): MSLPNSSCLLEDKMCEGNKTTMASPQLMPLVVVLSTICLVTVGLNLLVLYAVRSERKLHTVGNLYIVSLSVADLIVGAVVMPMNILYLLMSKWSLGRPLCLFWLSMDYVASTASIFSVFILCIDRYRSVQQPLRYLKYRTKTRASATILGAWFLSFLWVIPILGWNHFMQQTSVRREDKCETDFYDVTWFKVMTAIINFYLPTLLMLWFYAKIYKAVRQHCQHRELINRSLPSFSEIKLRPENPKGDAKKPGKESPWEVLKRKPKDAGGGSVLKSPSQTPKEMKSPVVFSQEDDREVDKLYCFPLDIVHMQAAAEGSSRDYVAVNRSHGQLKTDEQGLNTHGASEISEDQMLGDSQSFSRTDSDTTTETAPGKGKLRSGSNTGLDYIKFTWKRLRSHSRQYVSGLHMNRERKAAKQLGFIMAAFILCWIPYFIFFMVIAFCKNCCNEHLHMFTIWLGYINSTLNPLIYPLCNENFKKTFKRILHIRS

`COc1ccc2c(N[C@@H](C)Cc3cc(C)[nH]n3)ncnc2c1OC` showed an inhibition [1] of under 50%, an IC50 [2] of 34.7 µM and a Ratio IC50 (Homo sapiens [3]) of 2890. It also gave an inhibition [4] of under 50%, an inhibition [5] of under 50% and a Ratio IC50 (Homo sapiens [6]) of 4.6. For the same compound, the inhibition [7] was under 50%, the inhibition [8] was under 50% and the inhibition [9] was under 50%. For the same compound, the inhibition [10] was under 50%, the efflux ratio (BCRP (ABCG2)) was 84 and the Ratio IC50 (Homo sapiens [11]) was 14600. For the same compound, the inhibition [12] was under 50%, the “Cp(f)” value [13] was 171 nM and the fraction unbound [14] was 0.25. The inhibition [15] was under 50%, the inhibition [16] was under 50% and the “Cp(f)” value [17] was 40 nM. For the same compound, the Ratio IC50 (Homo sapiens [18]) was 1130, the inhibition (Homo sapiens [19]) was under 50% and the “Drug uptake(free)” value [20] was 2 nM. For the same compound, the Ratio [21] was 0.05, the inhibition [22] was under 50% and the inhibition (Homo sapiens [23]) was under 50%. It also gave an inhibition [24] of under 50%, a Ratio IC50 (Homo sapiens [25]) of 1700 and an inhibition [26] of under 50%. It also gave a concentration at 1 h [27] of 16 nM, an inhibition [28] of under 50% and a Ratio IC50 (Homo sapiens [29]) of 4.2. The inhibition (Caspase-3 (Homo sapiens)) was under 50%, the IC50 [30] was 0.0091 µM and the inhibition [31] was under 50%. The inhibition at 10 µM (CYP3A4) was under 50%, the inhibition [32] was under 50% and the “Drug uptake(free)” value [33] was “Bld”.
